≈ marks a conversion by molar mass, not a printed value. Calls of active or inactive are those of the source.
Experiments:
[1] = molecular target: Sodium channel protein type 10 subunit alpha (Mus musculus, UniProt Q6QIY3); assay: Inhibition of mouse NaV1.8 expressed in HEK293 cells by isotopic efflux assay; type: cell-based
Outline: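 HEK293 cells stably expressing mouse Nav1.8 were loaded overnight with radiotracer, then stimulated. Efflux was read at a single time point on the linear part of the efflux curve. % inhibition = (1 − [test − reference blocker]/[control − reference blocker]) × 100. Eight-point concentration–response curves run in duplicate gave the IC50.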

[2] = Aqueous solubility of the compound; type: physicochemical; details: buffer
[3] = molecular target: T1, Sodium channel protein type 2 subunit alpha (Homo sapiens, UniProt Q99250); assay: Inhibition of human recombinant NaV1.2 by electrophysiology
Outline: (§1)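 Whole-cell voltage clamp of HEK-293 cells expressing recombinant human Nav1.2. Membrane potential was held at the V1/2 of steady-state inactivation, −60 mV. Compounds came from 10 mM DMSO stocks, diluted in extracellular solution (final DMSO <0.1%) and perfused at 1–2 mL/min at room temperature (21–25 °C). Tested at 1–3 concentrations with 2–6 measurements each; estimates averaged. Single-point data given as % inhibition at 3 µM.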

[4] = molecular target: Sodium channel protein type 10 subunit alpha (Rattus norvegicus, UniProt Q62968); assay: Inhibition of tetrodotoxin-resistant NaV1.8 in rat dorsal root ganglion neurons at holding potential -100 mV by whole-cell patch clamp electrophysiology assay; type: tissue-based
Sequence of Sodium channel protein type 10 subunit alpha (Rattus norvegicus, UniProt Q62968) (Q62968 whole entry): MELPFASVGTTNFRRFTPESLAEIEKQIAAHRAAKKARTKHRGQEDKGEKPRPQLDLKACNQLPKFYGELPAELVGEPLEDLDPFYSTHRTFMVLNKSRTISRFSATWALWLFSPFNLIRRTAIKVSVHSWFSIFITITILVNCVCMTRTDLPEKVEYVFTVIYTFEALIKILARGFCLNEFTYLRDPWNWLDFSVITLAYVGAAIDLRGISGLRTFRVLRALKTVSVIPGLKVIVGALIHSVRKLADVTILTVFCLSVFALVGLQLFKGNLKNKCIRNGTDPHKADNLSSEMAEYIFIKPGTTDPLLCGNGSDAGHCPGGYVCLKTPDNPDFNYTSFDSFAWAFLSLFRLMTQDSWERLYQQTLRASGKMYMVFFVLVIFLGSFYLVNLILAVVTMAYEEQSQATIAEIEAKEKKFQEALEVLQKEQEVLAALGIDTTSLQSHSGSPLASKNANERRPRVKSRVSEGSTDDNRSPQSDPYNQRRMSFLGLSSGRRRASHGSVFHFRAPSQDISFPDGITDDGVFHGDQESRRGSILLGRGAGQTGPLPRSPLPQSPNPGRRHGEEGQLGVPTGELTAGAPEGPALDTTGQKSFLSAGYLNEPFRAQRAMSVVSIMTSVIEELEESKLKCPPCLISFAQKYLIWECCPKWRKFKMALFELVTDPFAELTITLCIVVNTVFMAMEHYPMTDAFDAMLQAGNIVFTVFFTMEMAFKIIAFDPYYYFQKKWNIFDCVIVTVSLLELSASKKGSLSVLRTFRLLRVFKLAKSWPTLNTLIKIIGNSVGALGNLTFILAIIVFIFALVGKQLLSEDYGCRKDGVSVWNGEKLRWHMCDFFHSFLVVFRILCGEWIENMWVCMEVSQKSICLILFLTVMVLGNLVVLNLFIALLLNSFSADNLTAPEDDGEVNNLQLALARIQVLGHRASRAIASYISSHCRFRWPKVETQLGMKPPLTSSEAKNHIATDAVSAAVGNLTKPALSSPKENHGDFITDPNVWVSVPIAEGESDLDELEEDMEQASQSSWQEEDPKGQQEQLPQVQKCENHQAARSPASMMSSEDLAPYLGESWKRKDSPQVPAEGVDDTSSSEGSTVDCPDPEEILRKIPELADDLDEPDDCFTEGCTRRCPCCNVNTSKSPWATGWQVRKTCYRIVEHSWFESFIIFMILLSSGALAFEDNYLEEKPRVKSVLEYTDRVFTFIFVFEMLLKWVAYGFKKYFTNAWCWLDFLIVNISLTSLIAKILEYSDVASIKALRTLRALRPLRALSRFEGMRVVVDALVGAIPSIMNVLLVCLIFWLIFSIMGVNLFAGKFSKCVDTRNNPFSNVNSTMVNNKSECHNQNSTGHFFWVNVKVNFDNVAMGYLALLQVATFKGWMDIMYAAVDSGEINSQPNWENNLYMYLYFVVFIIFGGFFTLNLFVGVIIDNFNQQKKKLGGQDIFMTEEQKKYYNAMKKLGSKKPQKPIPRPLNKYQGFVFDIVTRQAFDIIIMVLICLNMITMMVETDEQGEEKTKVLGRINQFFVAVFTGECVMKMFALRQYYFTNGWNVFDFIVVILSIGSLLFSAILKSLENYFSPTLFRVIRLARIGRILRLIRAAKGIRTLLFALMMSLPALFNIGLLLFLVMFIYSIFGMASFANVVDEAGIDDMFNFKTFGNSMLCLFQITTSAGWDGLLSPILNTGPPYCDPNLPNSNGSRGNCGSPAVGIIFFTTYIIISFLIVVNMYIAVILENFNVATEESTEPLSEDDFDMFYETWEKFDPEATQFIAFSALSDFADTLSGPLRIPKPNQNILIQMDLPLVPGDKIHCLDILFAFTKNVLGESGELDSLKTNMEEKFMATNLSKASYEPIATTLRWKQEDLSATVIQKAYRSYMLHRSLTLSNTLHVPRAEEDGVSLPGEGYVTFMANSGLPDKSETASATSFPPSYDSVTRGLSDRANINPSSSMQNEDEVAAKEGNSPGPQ

[5] = molecular target: Sodium channel protein type 10 subunit alpha (Homo sapiens, UniProt Q9Y5Y9); assay: Inhibition of human recombinant NaV1.8 expressed in HEK293 cells by conventional voltage clamp electrophysiology assay; type: cell-based
Outline: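 HEK-293 cells stably expressing human Nav1.8 were recorded by conventional whole-cell voltage clamp with the holding potential at the inactivation V1/2, −40 mV. DMSO stocks (10 mM) were diluted into extracellular solution (final DMSO <0.1%) and gravity-perfused at 1–2 mL/min at 21–25 °C. Each compound was run at 1–3 concentrations with 2–6 measurements each; estimates averaged.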

[6] = Selectivity ratio of IC50 for tetrodotoxin-resistant NaV1.8 in rat dorsal root ganglion neurons to IC50 for human Nav1.2; type: tissue-based
Outline: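 Ratio of the IC50 for native TTX-resistant current in dissociated rat DRG neurons (held at V1/2, −40 mV) to the IC50 for recombinant human Nav1.2 in HEK-293 cells (held at −60 mV).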

[7] = Clearance in rat microsomes; type: ADME, Liver, Microsome
Homo sapiens = organism: Homo sapiens; assay: Selectivity ratio of IC50 for human NAv1.8 to IC50 for human Nav1.2
Outline: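 Ratio of the IC50 values from whole-cell voltage clamp of human Nav1.8 (held at −40 mV) and human Nav1.2 (held at −60 mV), both expressed in HEK-293 cells. Each channel was held at its inactivation V1/2.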

[8] = Selectivity ratio of IC50 for human NaV1.8 to IC50 for human Nav1.2
[9] = molecular target: T1, Sodium channel protein type 2 subunit alpha; assay: Inhibition of human recombinant NaV1.2 at 3 uM by electrophysiology; outline: as §1
Plasma = assay: Plasma protein binding in rat; type: ADME, cell-free
[10] = molecular target: Beta-2 adrenergic receptor (Homo sapiens) (UniProt P07550); assay: Inhibition of human adrenergic beta2 receptor at 10 uM
Sequence of Beta-2 adrenergic receptor (Homo sapiens) (P07550 whole entry, looked up): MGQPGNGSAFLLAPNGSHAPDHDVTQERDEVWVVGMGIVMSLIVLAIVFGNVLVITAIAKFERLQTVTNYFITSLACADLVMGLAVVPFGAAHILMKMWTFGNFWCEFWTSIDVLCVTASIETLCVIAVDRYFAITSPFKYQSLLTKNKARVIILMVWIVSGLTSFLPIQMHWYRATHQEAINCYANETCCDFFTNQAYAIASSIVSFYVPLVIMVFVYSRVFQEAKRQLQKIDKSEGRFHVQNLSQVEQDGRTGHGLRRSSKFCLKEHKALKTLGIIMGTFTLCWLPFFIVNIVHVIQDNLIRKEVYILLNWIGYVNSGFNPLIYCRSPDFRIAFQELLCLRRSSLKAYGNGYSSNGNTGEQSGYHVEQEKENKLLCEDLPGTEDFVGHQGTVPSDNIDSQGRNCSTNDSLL

[11] = Cmax in rat at 3 mg/kg, po; type: ADME, organism-based; parameters: dose 3 mg/kg, route oral; details: in vivo
[12] = Half life in rat at 3 mg/kg, po; type: ADME, organism-based; parameters: dose 3 mg/kg, route oral; details: in vivo
Outline: (§2)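 Rat pharmacokinetics (n = 3) after a single 3 mg/kg iv or po dose. Plasma clearance, Vss, half-life and oral bioavailability were derived from plasma exposure.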

[13] = molecular target: Substance-P receptor (Homo sapiens) (UniProt P25103); assay: Inhibition of human NK1 receptor at 10 uM
Sequence of Substance-P receptor (Homo sapiens) (P25103 whole entry): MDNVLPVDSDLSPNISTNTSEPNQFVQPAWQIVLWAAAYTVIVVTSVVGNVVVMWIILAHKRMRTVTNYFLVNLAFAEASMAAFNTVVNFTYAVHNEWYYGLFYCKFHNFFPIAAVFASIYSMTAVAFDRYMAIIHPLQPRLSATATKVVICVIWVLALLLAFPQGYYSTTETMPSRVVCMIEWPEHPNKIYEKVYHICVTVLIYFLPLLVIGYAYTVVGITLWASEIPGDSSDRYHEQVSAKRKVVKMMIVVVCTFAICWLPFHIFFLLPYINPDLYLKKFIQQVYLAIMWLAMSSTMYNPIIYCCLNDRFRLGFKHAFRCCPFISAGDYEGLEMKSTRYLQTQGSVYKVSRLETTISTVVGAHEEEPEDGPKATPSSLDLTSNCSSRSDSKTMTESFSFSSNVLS

[14] = Half life in rat at 3 mg/kg, iv; type: ADME, organism-based; parameters: dose 3 mg/kg, route intravenous; details: in vivo; outline: as §2
Rattus norvegicus [15] = assay: Analgesic activity in po dosed Sprague-Dawley rat L5/L6 spinal nerve injury Chung model of neuropathic pain assessed as reduction of von Frey hair-induced paw withdrawal threshold administered 60 mins before von Frey hair challenge; type: functional
Outline: (§3)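 Rats with L5/L6 spinal nerve ligation (Kim and Chung method) dosed orally at 10, 30 or 100 mg/kg, 60 min before von Frey testing of paw withdrawal threshold on the injured and contralateral sides. At least six animals per group, compared with vehicle-treated animals; mean ± SEM, ANOVA with post-hoc tests (P <0.05). ED50 estimated by least-squares linear regression.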

[16] = Volume of distribution at steady state in rat at 3 mg/kg, iv; type: ADME, organism-based; parameters: dose 3 mg/kg, route intravenous; details: in vivo, read-out: Vdss; outline: as §2
[17] = Inhibition of BZD receptor at 10 uM
[18] = Oral bioavailability in rat at 3 mg/kg; type: ADME, organism-based; details: in vivo; outline: as §2
Rattus norvegicus [19] = assay: Analgesic activity in Sprague-Dawley rat L5/L6 spinal nerve injury Chung model of neuropathic pain assessed as reduction of von Frey hair-induced paw withdrawal threshold at 100 mg/kg, po administered 60 mins before von Frey hair challenge; type: functional; outline: as §3

Sequence of Sodium channel protein type 10 subunit alpha (Mus musculus, UniProt Q6QIY3) (Q6QIY3 whole entry): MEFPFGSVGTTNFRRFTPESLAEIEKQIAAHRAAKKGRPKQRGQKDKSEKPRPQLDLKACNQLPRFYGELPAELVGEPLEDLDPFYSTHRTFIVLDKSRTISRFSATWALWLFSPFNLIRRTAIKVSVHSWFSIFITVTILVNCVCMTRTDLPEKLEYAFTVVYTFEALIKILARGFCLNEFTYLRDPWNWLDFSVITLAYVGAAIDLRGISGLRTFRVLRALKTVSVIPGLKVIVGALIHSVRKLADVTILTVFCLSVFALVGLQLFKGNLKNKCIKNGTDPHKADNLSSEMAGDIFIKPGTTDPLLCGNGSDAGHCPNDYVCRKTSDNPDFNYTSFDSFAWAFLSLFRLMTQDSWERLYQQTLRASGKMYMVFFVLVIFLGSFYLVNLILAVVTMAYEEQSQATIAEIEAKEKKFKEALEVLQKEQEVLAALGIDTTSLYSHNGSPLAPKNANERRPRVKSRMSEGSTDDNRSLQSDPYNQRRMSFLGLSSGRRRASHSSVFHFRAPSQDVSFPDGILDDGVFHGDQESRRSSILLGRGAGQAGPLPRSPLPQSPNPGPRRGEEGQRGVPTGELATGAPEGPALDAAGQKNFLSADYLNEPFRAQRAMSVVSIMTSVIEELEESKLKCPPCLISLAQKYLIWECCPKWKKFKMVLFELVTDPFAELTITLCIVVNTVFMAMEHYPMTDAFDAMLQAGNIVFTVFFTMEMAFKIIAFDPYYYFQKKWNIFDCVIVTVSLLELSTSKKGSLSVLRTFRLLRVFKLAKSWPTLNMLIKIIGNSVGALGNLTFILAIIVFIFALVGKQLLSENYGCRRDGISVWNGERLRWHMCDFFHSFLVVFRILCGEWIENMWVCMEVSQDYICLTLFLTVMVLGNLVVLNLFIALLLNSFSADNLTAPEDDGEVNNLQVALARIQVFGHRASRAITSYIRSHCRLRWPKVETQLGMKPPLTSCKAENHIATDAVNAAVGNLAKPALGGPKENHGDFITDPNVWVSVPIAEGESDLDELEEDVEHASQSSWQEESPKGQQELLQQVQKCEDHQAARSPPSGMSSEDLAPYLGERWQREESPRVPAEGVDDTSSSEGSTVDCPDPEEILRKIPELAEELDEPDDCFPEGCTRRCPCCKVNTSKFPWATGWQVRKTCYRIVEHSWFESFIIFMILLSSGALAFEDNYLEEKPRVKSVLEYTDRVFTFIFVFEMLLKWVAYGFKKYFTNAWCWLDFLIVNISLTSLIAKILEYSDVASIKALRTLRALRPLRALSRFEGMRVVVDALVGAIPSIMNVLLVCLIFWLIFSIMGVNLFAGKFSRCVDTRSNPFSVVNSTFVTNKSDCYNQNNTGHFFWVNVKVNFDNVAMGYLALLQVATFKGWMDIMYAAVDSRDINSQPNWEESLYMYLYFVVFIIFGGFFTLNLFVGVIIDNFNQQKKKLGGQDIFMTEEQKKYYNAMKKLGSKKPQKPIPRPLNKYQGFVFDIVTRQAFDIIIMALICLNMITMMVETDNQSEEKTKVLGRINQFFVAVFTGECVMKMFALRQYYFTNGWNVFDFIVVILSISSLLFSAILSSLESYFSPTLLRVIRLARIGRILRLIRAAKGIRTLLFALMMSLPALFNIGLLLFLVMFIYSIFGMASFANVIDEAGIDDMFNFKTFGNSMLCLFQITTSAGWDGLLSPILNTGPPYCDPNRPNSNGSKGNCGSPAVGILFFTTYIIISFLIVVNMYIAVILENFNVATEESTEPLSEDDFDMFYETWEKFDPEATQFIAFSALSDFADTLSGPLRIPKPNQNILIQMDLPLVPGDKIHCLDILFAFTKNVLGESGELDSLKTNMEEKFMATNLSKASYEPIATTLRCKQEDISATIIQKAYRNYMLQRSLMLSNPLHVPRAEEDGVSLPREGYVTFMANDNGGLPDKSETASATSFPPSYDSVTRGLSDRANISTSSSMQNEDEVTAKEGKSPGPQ

IC50 [1] [nM] | solubility [2] [µg/mL] | IC50 [3] [nM] | IC50 [5] [nM] | CL [7] [µL/min] | Structure (SMILES) | IC50 [4] [nM] | further results
18000 |  |  |  |  | O=C(Nc1cccnc1)c1cncc(-c2ccc(Cl)cc2)n1 |  | 
650 | < 0.1 | 1000 | 1 |  | CCOc1ccc(-c2cncc(C(=O)Nc3cccc(C)c3)n2)cc1 | 68 | 
4140 |  |  | 320 |  | O=C(NCc1ccncc1N1CCOCC1)c1cncc(-c2ccc(Cl)cc2)n1 |  | 
210 | 0.65 (≈ 1.65 µM) | 1000 | 30 |  | O=C(NCc1cccnc1N1CCCC1)c1cncc(-c2ccc(Cl)cc2)n1 | 550 | 
490 | < 0.1 | 5000 | 3 | 83 | Cc1cc(C)cc(NC(=O)c2cncc(-c3ccc(Cl)cc3)n2)c1 | 52 | Ratio IC50 [6]: > 1600; Ratio IC50 (Homo sapiens): > 1000
 | < 0.1 |  |  | 140 | COc1cc(NC(=O)c2ccc(-c3ccc(Cl)cc3)o2)cc(OC)c1 |  | 
2680 | < 0.1 | 1000 | 19 |  | O=C(NCCc1ccc(Cl)cc1)c1cncc(-c2ccc(Cl)cc2)n1 | 360 | Ratio IC50 [8]: 53; Ratio IC50 (Homo sapiens): 53
58 | < 0.1 |  |  |  | Cc1cc(C)cc(NC(=O)c2cncc(-c3ccc(OC(F)(F)F)cc3)n2)c1 |  | inhibition [9]: 93%
1340 | < 0.1 |  | 27 |  | Cc1ccccc1CNC(=O)c1cncc(-c2ccc(Cl)cc2)n1 | 110 | inhibition [9]: 2%
29100 |  |  |  |  | O=C(NCc1cnccc1N1CCOCC1)c1cncc(-c2ccc(Cl)cc2)n1 |  | 
66 | < 0.1 | 2200 | 5 |  | Cc1cccc(NC(=O)c2cncc(-c3ccc(OC(F)(F)F)cc3)n2)c1 | 16 | 
480 | > 50 | 1500 | 19 |  | O=C(NCc1cccnc1N1CCOCC1)c1cncc(-c2ccc(OC(F)(F)F)cc2)n1 | 85 | Activity (Plasma): 93.2%; inhibition [10]: > 60%; Cmax [11]: 150 ng/mL; half-life [12]: 1.6 h; inhibition [13]: > 60%; half-life [14]: 1.9 h; clearance [7]: 98 µL/min; Activity (Rattus norvegicus [15]): Dose-dependent effect; ED50 (Rattus norvegicus [15]): 78 mg/kg; Vd [16]: 3.3 L/kg; inhibition [17]: > 60%; Ratio IC50 (Homo sapiens): 79; bioavailability [18]: 18.2%
1030 |  | 3900 | 99 | 143 | O=C(NCc1cccnc1Cl)c1cncc(-c2ccc(OC(F)(F)F)cc2)n1 | 90 | 
9400 | 0.35 (≈ 1.07 µM) | 1000 | 150 |  | Cc1ccccc1CNC(=O)c1cncc(-c2ccc(C#N)cc2)n1 | 450 | 
56 | < 0.1 | 360 | 2 |  | CCOc1ccc(-c2cncc(C(=O)Nc3cc(C)cc(C)c3)n2)cc1 | 12 | 
2500 | 2.7 (≈ 6.59 µM) |  | 37 | 410 | O=C(NCc1cccnc1N1CCOCC1)c1cncc(-c2ccc(Cl)cc2)n1 | 280 | inhibition [9]: 11%
1070 | < 0.1 | 6200 | 6 |  | COc1cc(NC(=O)c2cncc(-c3ccc(Cl)cc3)n2)cc(OC)c1 | 190 | Ratio IC50 (Homo sapiens): > 1000
110 | 0.14 (≈ 0.403 µM) | 470 | 2 | 630 | CCOc1ccc(-c2cncc(C(=O)NCc3ccccc3C)n2)cc1 | 19 | 
960 | < 0.1 | 8200 | 6 |  | Cc1cccc(NC(=O)c2cncc(-c3ccc(Cl)cc3)n2)c1 | 280 | Ratio IC50 (Homo sapiens): > 1000
470 | 0.03 (≈ 0.0914 µM) | 1600 | 8 | 140 | Cc1cc(C)cc(NC(=O)c2cncc(-c3ccc(C#N)cc3)n2)c1 | 84 | inhibition in vivo at 100 mg/kg (Rattus norvegicus [19]): < 20%; Activity (Plasma): 55.2%; inhibition [10]: inactive; inhibition [13]: inactive; half-life [14]: 1.6 h; Vd [16]: 5.1 L/kg; inhibition [17]: inactive; bioavailability [18]: 0%
11000 | 1 (≈ 3.08 µM) |  |  |  | O=C(NCc1cccnc1)c1cncc(-c2ccc(Cl)cc2)n1 |  | 
240 |  | 1200 | 18 |  | Cc1ccccc1CNC(=O)c1cncc(-c2ccc(OC(F)(F)F)cc2)n1 | 170 | 
730 | 0.08 (≈ 0.223 µM) | 9100 | 49 | 120 | CC(C)Oc1cccc(NC(=O)c2cncc(-c3ccc(C#N)cc3)n2)c1 | 130 | 

Source: ChEMBL document CHEMBL1275385, “Discovery and biological evaluation of potent, selective, orally bioavailable, pyrazine-based blockers of the Na(v)1.8 sodium channel with efficacy in a model of neuropathic pain” (Bioorg Med Chem, 2010)
